Assay [1] can be described thus: Induction of cell differentiation in MEL cells at 100 uM after 96 hrs by benzidine staining. It counts as functional, Mus musculus. The method in brief:
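MEL cells were seeded at 1.0 x 10^5 cells/mL in DMEM with 10% FBS and 1% PS at 37 °C, 5% CO2, then exposed to 100 µM agent in DMSO (final DMSO below 0.5% v/v) for 96 h. HMBA 5 mM served as positive control. Hb-producing cells were scored by benzidine-H2O2 staining and reported as percentage benzidine-positive.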

Assay [2] in a line: Growth inhibition of MEL cells at 0.01 to 100 uM after 48 hrs relative to control. It is filed as functional, Mus musculus. The method in brief: (§1)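 MEL cells seeded at 1.0 x 10^5 cells/mL in DMEM with 10% v/v FBS and 1% PS, 37 °C, 5% CO2. Agents dissolved in DMSO (final DMSO below 0.5% v/v) and tested at 0.01–100 µM for 48 h. Cells counted by Neubauer hemocytometer. Growth given as percentage of untreated control.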

Assay [3] has as its system MEL. Kind of assay: Growth inhibition of MEL cells after 48 hrs. It is filed as functional, cell-based. To be noted: Mus musculus. The method in brief: as §1
Assay [4] in a line: Upregulation of beta-major globin gene expression in MEL cells at 5 mM after 24 to 96 hrs by RT-PCR analysis. It counts as functional, cell-based. As to conditions: Mus musculus. In a few lines:
(§2)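 MEL cells were treated with 10^-4 M agent or 5 mM HMBA for 0, 24, 48, 72 and 96 h, with untreated cells as control. Cells were washed in PBS. Total cytoplasmic RNA (1 µg/reaction) was extracted by acid guanidinium thiocyanate-phenol-chloroform and run in one-step RT-PCR: 50 °C 30 min, 94 °C 2 min, then 30 cycles of 94/58/72 °C, then 72 °C 10 min. β-major globin primers were used with β-actin as internal control.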

In assay [5] the test system is MEL. Briefly: Induction of cell differentiation in MEL cells assessed as hemoglobin accumulation at 5 mM by after 24 to 96 hrs by spectrophotometry. It is filed as functional, cell-based. As to conditions: Mus musculus. In a few lines:
(§3)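 MEL cells (1.0 x 10^5 cells/mL, DMEM/10% FBS/1% PS, 37 °C, 5% CO2) were treated with 10^-4 M agent or 5 mM HMBA, alongside untreated controls. Total cellular Hb was measured spectrophotometrically in samples taken over a 24–96 h time course.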

Assay [6] in a line: Growth inhibition of MEL cells at 0.1 mM after 96 hrs. It is filed as functional. To be noted: Mus musculus, read-out: GI. The method in brief: (§4)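 Exponentially growing MEL cells (1.0 x 10^5 cells/mL, DMEM/10% FBS/1% PS, 37 °C, 5% CO2) were exposed to 10^-4 M agent in DMSO. Untreated cultures served as control and HMBA 5 mM as reference. Samples were removed at various intervals up to 96 h and counted by hemocytometer. Growth was expressed as absolute number or as percentage of control.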

The subject of assay [7] is MEL. Kind of assay: Growth inhibition of MEL cells at 0.1 mM. As to conditions: Mus musculus, TDE = time-dependent effect. It counts as functional, cell-based. In a few lines: as §4
Assay [8] is described as follows: Upregulation of beta-major globin gene expression in MEL cells at 0.1 mM after 24 to 96 hrs by RT-PCR analysis. It is filed as functional, cell-based. To be noted: Mus musculus. In a few lines:
as §2

The subject of assay [9] is MEL. Kind of assay: Induction of cell differentiation in MEL cells assessed as hemoglobin accumulation at 0.1 mM by after 24 to 96 hrs by spectrophotometry. To be noted: Mus musculus. It counts as functional, cell-based. In a few lines:
as §3

6 compounds from ChEMBL document CHEMBL1955744, “Bis-pyrrolyl-tetrazolyl derivatives as hybrid polar compounds: A case of lipophilic functional bioisosterism with bis-acetamides” (2012) can be followed below.

The source made the active and inactive calls. The calls are words filed in the database; no cut-off is given here.

`c1ccn(-c2nnn(CCCCCCCn3nnc(-n4cccc4)n3)n2)c1`: in assay [1], the Activity came out at 5%. Further, the “growth inhibition (GI)” value in assay [2] was 30%; in the assay on MEL [3], “Dose-dependent effect”.

Consider `c1ccn(-c2nnn(CCCCCn3nnc(-n4cccc4)n3)n2)c1`, for which the Activity in assay [1] is on record as 5%. For the same compound, the “growth inhibition (GI)” value in [2] was 30%; with MEL [3] it was “Dose-dependent effect”.

In the case of `CC(=O)NCCCCCCNC(C)=O`, the result (in assay [4]; in the assay on MEL [5]) was Active.

`c1ccn(-c2nnn(Cc3ccc(Cn4nnc(-n5cccc5)n4)cc3)n2)c1`: in assay [1], the Activity is 5%. Also, the “growth inhibition (GI)” value in assay [2] is 30%; in the assay with MEL [3], “Dose-dependent effect”.

For `CNC(=O)c1cccn1-c1nnn(CCCCCCn2nnc(-n3cccc3C(=O)NC)n2)n1`, the Activity in assay [1] amounted to 5%. In addition, the “growth inhibition (GI)” value in [2] is 30%; with MEL [3], “Dose-dependent effect”.

For the compound `c1ccn(-c2nnn(CCCCCCn3nnc(-n4cccc4)n3)n2)c1`, the inhibition of growth at 100 µM in assay [6] was greater than 75%. In assay [1], this compound showed an Activity of 30%. The figures for the “growth inhibition (GI)” value (in the assay on MEL [7]; in assay [2]; with MEL [3]) were “tde”, 30% and “Dose-dependent effect”, respectively. In addition, the result (in assay [8]; in the assay on MEL [9]) was Active.
